Results on 2 compounds are retold here after ChEMBL document CHEMBL4673255, “Acylated 1H-1,2,4-Triazol-5-amines Targeting Human Coagulation Factor XIIa and Thrombin: Conventional and Microscale Synthesis, Anticoagulant Properties, and Mechanism of Action” (J Med Chem, 2020).

In series [1] the target is T1, Coagulation factor X (Homo sapiens, UniProt P00742). The series is described as follows: Inhibition of human coagulation factor Xa using Boc-Ile-Glu-Gly-Arg-AMC as fluorogenic substrate measured at 1 min interval for 1 hr by fluorometric assay.
In series [2] the test system is Plasma. As to the kind of experiment: Antiplatelet activity in human platelet-rich plasma assessed as inhibition of thrombin induced platelet activation by measuring reduction in ATP release preincubated for 20 mins followed by thrombin addition and measured after 10 mins by luciferin-based luminescence assay. Type of series: functional, cell-free. As to conditions: time 30.0 min. The gist of the method:
(§1)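 Platelet activation measured as dense-granule ATP release by firefly luciferase bioluminescence. Compound-treated platelets were activated with MDA-MB-231 cells, thrombin or TRAP-6. TRAP-6-induced signal was set as 100%. Triplicate, mean ± SD.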

Series [3] has as its system Plasma. The series is described as follows: Antiplatelet activity in human platelet-rich plasma assessed as inhibition of TRAP6 induced platelet activation by measuring reduction in ATP release at 1 uM preincubated for 20 mins followed by TRAP6 addition and measured after 10 mins by luciferin-based luminescence assay. Type of series: functional, cell-free. As to conditions: time 30.0 min. Summed up:
as §1

Series [4] has as its system Plasma. The series is described as follows: Antiplatelet activity in […] assessed as inhibition of MDA-MB-231-induced platelet aggregation at 100 nM by light transmission aggregometry. It counts as functional. The note with it: Homo sapiens.
Series [5] relates to CCF-STTG1. The series is described as follows: Cytotoxicity against human CCF-STTG1 cells assessed as reduction in cell viability at 100 uM incubated for 48 hrs by alamar blue assay relative to control. Type of series: cell-based. The note with it: ccf-sttg1, 48 h.
For series [6], the target named is T2, Coagulation factor XII (Homo sapiens) (UniProt P00748).
T2 sequence (whole entry): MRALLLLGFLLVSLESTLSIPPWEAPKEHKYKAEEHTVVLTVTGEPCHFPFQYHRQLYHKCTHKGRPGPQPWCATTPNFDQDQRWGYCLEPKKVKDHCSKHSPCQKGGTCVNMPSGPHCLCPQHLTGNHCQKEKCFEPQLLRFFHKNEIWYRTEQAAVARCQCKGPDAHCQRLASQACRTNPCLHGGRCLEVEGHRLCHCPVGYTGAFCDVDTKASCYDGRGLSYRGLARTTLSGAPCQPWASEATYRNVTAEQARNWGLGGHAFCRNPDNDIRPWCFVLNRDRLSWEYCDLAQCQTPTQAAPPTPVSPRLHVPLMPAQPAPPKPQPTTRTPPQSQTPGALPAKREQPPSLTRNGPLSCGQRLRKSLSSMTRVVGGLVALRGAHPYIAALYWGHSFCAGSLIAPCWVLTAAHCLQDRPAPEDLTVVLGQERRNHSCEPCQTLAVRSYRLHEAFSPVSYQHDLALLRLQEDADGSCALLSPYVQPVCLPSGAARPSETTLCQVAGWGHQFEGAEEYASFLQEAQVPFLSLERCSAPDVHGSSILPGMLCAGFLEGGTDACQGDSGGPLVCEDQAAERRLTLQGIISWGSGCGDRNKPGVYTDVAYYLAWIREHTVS
The series is described as follows: Binding affinity to human plasma coagulation factor XIIA assessed as compound-adduct formation by measuring change in molecular mass at molar ratio of 1:20 measured after 4 mins by SEC/ESI-TOF mass spectra analysis. Type of series: cell-free. The gist of the method:
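β-FXIIa incubated with inhibitor at a 1:20 molar ratio, then size-exclusion chromatography coupled to ESI-MS to measure the mass of enzyme–inhibitor complexes. Further runs checked complex stability to probe reversibility.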
(Size exclusion chromatography separates by hydrodynamic size, large species first.)

In series [7] the test system is Plasma. The series is described as follows: Antiplatelet activity in […] assessed as inhibition of TRAP6-induced platelet aggregation at 0.1 to 10 uM by light transmission aggregometry. As to conditions: Homo sapiens, dose 0.1-10 µM. Type of series: functional.
Series [8] has as its target T1, Coagulation factor X. The series is described as follows: Inhibition of human coagulation factor Xa using Boc-Ile-Glu-Gly-Arg-AMC as fluorogenic substrate at 5 uM measured at 1 min interval for 1 hr by fluorometric assay relative to control.

Activity calls are given as the source filed them. The rule behind the calls is not given here.

T1 sequence (P00742 41-179 limits assumed): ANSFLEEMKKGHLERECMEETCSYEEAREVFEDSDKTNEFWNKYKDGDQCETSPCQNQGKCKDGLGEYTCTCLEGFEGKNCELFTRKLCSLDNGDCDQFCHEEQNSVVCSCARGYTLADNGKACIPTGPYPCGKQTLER
T1 sequence (P00742 235-488 limits assumed): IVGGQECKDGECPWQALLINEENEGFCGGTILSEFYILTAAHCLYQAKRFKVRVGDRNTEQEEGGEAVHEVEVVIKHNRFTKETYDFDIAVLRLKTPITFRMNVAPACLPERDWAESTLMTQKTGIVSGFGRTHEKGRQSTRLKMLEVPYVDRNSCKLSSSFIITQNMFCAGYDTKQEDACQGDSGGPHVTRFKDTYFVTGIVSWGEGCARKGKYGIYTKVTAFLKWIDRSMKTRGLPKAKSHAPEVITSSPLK

The IC50 is the concentration needed to halve the response being measured. Low readings indicate higher potency, high ones lower potency. On to `Nc1nc(-c2ccccn2)nn1C(=O)c1cccc2ccccc12`, for which, in series [1], the IC50 is > 5 µM.

As usually defined, the inhibition is the change of the read-out against control, counted positive when it falls. Regarding `Nc1nc(-c2ccccn2)nn1C(=O)c1ccc2ccccc2c1`, the inhibition entry in series [2] is “Dose-dependent effect”; in series [8], 48%. Also, the inhibition entry in series [3], in series [4] and in series [7] was “inactive” each time. Besides, the Activity turned out to be 36% in series [5] and 154 Da in series [6].
